Results on 15 compounds are retold here after ChEMBL document CHEMBL2146474, “Synthesis and evaluation of the anti-proliferative and NF-κB activities of a library of simplified tylophorine analogs” (Bioorg Med Chem, 2012).

Assay [1] relates to MCF7. Put plainly: Cytotoxicity against human MCF7 cells assessed as growth inhibition at 5 uM after 72 hrs by alamar blue assay. In kind it is functional. The following applies: for inhibition of growth at 5 µM: MCF7, 72 h, read-out: GI. (In general: Resazurin is reduced to fluorescent resorufin, in cell work by metabolically active cells.)
Assay [2] has as its system MCF7. Put plainly: Growth inhibition in human MCF7 cells after 72 hrs by alamar blue assay. The class given is functional. The following applies: MCF7, 72 h. Put shortly: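 MCF-7 cells from exponential-phase culture re-suspended in RPMI1640 with 10% FBS, adjusted to 10⁵ cells/mL and plated in 96-well plates. Compounds from 10 mM DMSO stocks were added in fresh medium across varying concentrations. Cells were grown a further 72 h, then alamarBlue was added as read-out.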

Assay [3] in a line: Inhibition of TNFalpha-induced NF-kappaB activation in human A549 cells after 30 mins by luciferase reporter gene assay. In kind it is cell-based. The following applies: A549, 0.5 h. An outline of the steps: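 A549/NF-κB-luc reporter cells trypsinized, seeded at 5000 cells/well and left 24 h to attach. Compound in complete growth medium added 30 min before TNF-α (1:667 dilution in 1× PBS). After a further 7 h, Bright-Glo luciferin reagent added and luciferase activity read 2 min later.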
In general terms: A reporter such as luciferase makes a cellular process visible.

For assay [4], the system named is DU-145. Description: Growth inhibition in human DU145 cells after 72 hrs by alamar blue assay. In kind it is functional. The following applies: DU-145, 72 h. An outline of the steps: (§1)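 Cells harvested from exponential-phase culture and resuspended at 10⁵ cells/mL in growth medium with 10% FBS (RPMI1640, EMEM or DMEM; the DMEM also held penicillin, streptomycin and hygromycin), seeded in 96-well plates. Compounds from 10 mM DMSO stocks added in fresh medium across varying concentrations. Cultures grown a further 72 h, then alamarBlue added as read-out.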

Assay [5] has as its system A549. Put plainly: Growth inhibition in human A549 cells after 72 hrs by alamar blue assay. The class given is functional. The following applies: A549, 72 h. Put shortly:
as §1

Active and inactive are the calls of the source. The calls are words filed in the database; no cut-off is given here.

Consider `COc1cc2c3c(c4cc(OC)c(OC)cc4c2cc1OC)CN(C)CC3`, for which the inhibition of growth at 5 µM in assay [1] amounted to 50%. In assay [2], `COc1cc2c3c(c4cc(OC)c(OC)cc4c2cc1OC)CN1CCC[C@@H]1C3` [TYLOPHORINE] gave a GI50 of 32 nM. In assay [3], `COc1cc2c3c(c4cc(OC)c(OC)cc4c2cc1OC)CN1CCCC1C3` (racemic) [(+/-)-TYLOPHORINE] registered an IC50 of 30 nM. For the same compound, the GI50 in assay [4] turned out to be 71 nM; in assay [2], 42 nM; in assay [5], 45 nM. As for `COc1cc2c3c(c4cc(OC)c(OC)cc4c2cc1OC)CNCC3`, the inhibition of growth at 5 µM in assay [1] worked out at 50%. As for `COc1ccc(CN2CCc3c(c4cc(OC)c(OC)cc4c4cc(OC)c(OC)cc34)C2)cc1`, the “growth inhibition (GI)” value in assay [1] was “Active”. As for `COc1cc2c3c(c4cc(OC)c(OC)cc4c2cc1OC)CN(Cc1ccc([N+](=O)[O-])cc1)CC3`, the “growth inhibition (GI)” value in assay [1] was “Active”. On to `COc1cc2c3c(c4cc(OC)c(OC)cc4c2cc1OC)CN(Cc1cccc(OC)c1O)CC3`, for which, in assay [3], the IC50 came out at 18900 nM. Moreover, the GI50 in assay [4] was 2100 nM; in assay [2], 3000 nM; in assay [5], 2100 nM. Also, the “growth inhibition (GI)” value in assay [1] is “Active”. Consider `COc1cc2c3c(c4cc(OC)c(OC)cc4c2cc1OC)CN(CCN)CC3`, for which, in assay [1], the “growth inhibition (GI)” value is “inactive”. For the compound `COc1cc2c3c(c4cc(OC)c(OC)cc4c2cc1OC)CN(Cc1ccc(CO)o1)CC3`, in assay [1], the “growth inhibition (GI)” value was “Active”.

In assay [2], `COc1cc2c3c(c4cc(OC)c(OC)cc4c2cc1OC)CN1CCC[C@H]1C3` [(S)-TYLOPHORINE] gave a GI50 of 42 nM. For the compound `COc1cc2c3c(c4cc(OC)c(OC)cc4c2cc1OC)CN(Cc1cc(C)on1)CC3`, in assay [1], the “growth inhibition (GI)” value was “Active”.

Take `COc1cc2c3c(c4cc(OC)c(OC)cc4c2cc1OC)CN(Cc1ccccc1)CC3`: the “growth inhibition (GI)” value in assay [1] was “inactive”. The compound `COc1ccccc1CN1CCc2c(c3cc(OC)c(OC)cc3c3cc(OC)c(OC)cc23)C1` came in with an IC50 in assay [3] of 15000 nM. The GI50 in assay [4] was determined as 1500 nM; in assay [2] it was 600 nM; in assay [5] it was 1600 nM. In addition, the inhibition of growth at 5 µM in assay [1] was 90%. As to `COc1cc2c3c(c4cc(OC)c(OC)cc4c2cc1OC)CN(Cc1c(OC)cccc1OC)CC3`, in assay [1], the “growth inhibition (GI)” value was “inactive”. As for `COc1cc2c3c(c4cc(OC)c(OC)cc4c2cc1OC)CN(Cc1ccccc1O)CC3`, in assay [1], the “growth inhibition (GI)” value is “Active”.

As a reminder, the GI50 is the concentration giving 50% growth inhibition. Read a low GI50 as greater sensitivity of the cells. What is called IC50 is the concentration at which inhibition is half-maximal.
